Screens as filed in PubChem.
ATG4B inh: inhibitors of human ATG4B cysteine protease; Q9Y4P1; actives 0.51% (n = 340,000); inhibition, % at 8.33 µM; ATG4B cleavage of LC3-PLA2, NBD-HPC fluorescence, 1 h; in the data active = inhibition above about 40%
MBD2 inh: inhibitors of human MBD2 binding to methylated oligonucleotide; Q9UBB5; TR-FRET; inhibition, % at 4.4 µM; actives 0.31% (n = 370,000); AID 686964; in the data active = inhibition above about 13%
LEDGF integ inh: blocks HIV-1 LEDGF/p75-dependent DNA integration; TR-FRET IN-LEDGF/p75 DNA integration, Eu/Cy5; actives 0.64% (n = 370,000); inhibition, % at 3.7 µM; AID 743269;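 active = inhibition above the screen-wide mean plus 3 SD, cut at about 13% in these data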;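 note: signal is the Cy5 over europium emission ratio at 671 and 618 nm; 0% = plate median of compound wells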
UHRF1 binding: blocks human UHRF1 binding to methylated DNA; UHRF1 binding to methylated oligo, TR-FRET; Q96T88; actives 0.75% (n = 370,000); inhibition, % at 4.4 µM; in the data active = inhibition above about 21%;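 note: UHRF1 SRA domain binding a hemimethylated CpG hairpin DNA probe; 0% = median of test compound wells and 100% = reference inhibitor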
rCAG binder: r(CAG) repeat RNA binding; TO-PRO-1 dye displacement fluorescence; inhibition, % at 3 µM; actives 1.3% (n = 370,000);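 active = inhibition above the plate cutoff, the mean of all test compounds on that plate plus 3 SD, cut at about 35% in these data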;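 note: 0% = DMSO alone and 100% = 100 µM mitoxantrone as full dye displacement; higher means more dye released from RNA so lower well fluorescence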
CSN inh: blocks human CSN-mediated cullin deneddylation; AID 651999; actives 0.38% (n = 360,000); inhibition, % at 12.5 µM; Q92905; Purified CSN, SCF-Nedd8-OG deneddylation, fluorescence polarization;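 active = pattern-corrected inhibition above about 35%, with an unprinted fluorescence ratio check between 0.5 and 1.5, limit read from the data, passing the limit was not always enough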;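 note: 0% = enzyme with substrate and 100% = substrate without enzyme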
Target sequence (Q92905 whole entry, looked up, one chain of several): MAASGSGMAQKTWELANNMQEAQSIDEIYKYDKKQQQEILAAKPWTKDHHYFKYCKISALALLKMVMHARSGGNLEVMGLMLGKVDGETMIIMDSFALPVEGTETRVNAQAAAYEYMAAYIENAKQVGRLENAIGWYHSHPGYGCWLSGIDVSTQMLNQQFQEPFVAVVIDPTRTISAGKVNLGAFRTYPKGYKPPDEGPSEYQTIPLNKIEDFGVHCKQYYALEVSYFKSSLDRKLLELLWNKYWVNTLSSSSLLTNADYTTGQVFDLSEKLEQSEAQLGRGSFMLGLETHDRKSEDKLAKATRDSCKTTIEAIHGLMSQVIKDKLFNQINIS
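Test system: purified human Csn5 enzyme expressed in HEK293T cells. Amount: 0.24 nM enzyme. Reagent: SCFSkp2-Nedd8OG substrate at 10 nM final. Schedule: 90 min incubation of compound, enzyme and substrate at room temperature. Detection: fluorescence polarization. Read-out: % inhibition of substrate cleavage by Csn5.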
CSN5 deneddyl: Csn5 (human) deneddylation inhibition, single-concentration validation | shares compounds with CSN inh | Csn5 deneddylation of SCF-Nedd8OG, fluorescence polarization, 90 min | inhibition, % at 16.6 µM | actives 62% (n = 540) | AID 720654; in the data active = inhibition above about 50%;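 note: 0% = DMSO with enzyme and 100% = no enzyme wells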
MMP2 cntr CSN: counter-screen for CSN deneddylation inhibitors: human MMP-2 inhibition; shares compounds with CSN inh; recombinant MMP-2, FRET substrate fluorescence, 60 min; inhibition, % at 16.6 µM; actives 33% (n = 540);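 active = corrected plate-normalized z-score of 5 or more, or -5 or less, or inhibition of 15% or more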;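 note: plate controls were DMSO wells with enzyme for no effect and buffer wells lacking MMP-2 for full effect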
Thrombin counter: thrombin (bovine) inhibition, counter-screen for CSN hits; bovine thrombin cleavage of Ub4-pepOG, fluorescence polarization; inhibition, % at 16.6 µM; shares compounds with CSN inh; AID 720656; actives 49% (n = 540);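 active = inhibition at or above a set limit, with a fluorescence interference ratio between 0.5 and a set maximum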
* marks the source's active call; other numbers are inactive results. Rows were chosen to be rich in hits. Some 3.1% of all compounds tested hit in one or more screens of this group.

Results for COc1ccc2nc(C)cc(N/N=C/c3ccc(F)cc3)c2c1 ?
ATG4B inh: -4; MBD2 inh: 4; LEDGF integ inh: -1; UHRF1 binding: -12; rCAG binder: 27; CSN inh: 45*; CSN5 deneddyl: 92*; MMP2 cntr CSN: 16*; Thrombin counter: -10

What do the screens show for `CC(C)(C)[C@H](N)C(=O)N[C@H]1CCC2C3CC=C4C[C@@H](O)CC[C@]4(C)C3CC[C@@]21C` (stereo partly specified)?
ATG4B inh: -3; MBD2 inh: 1; LEDGF integ inh: 1; UHRF1 binding: 0; rCAG binder: 0; CSN inh: 49*; CSN5 deneddyl: -23; MMP2 cntr CSN: 3; Thrombin counter: 16*

How did COc1ccc(-n2c(SCC(=O)Nc3ccc(Oc4ccccc4)cc3)nnc2-c2cccnc2)cc1 do in these assays?
MBD2 inh: 4; LEDGF integ inh: 1; UHRF1 binding: 1; rCAG binder: 10

What do the screens show for `CC[n+]1ccccc1/C=C/c1ccc(N(C)C)cc1`?
ATG4B inh: 3; MBD2 inh: -28; LEDGF integ inh: -8; UHRF1 binding: -53; rCAG binder: -55; CSN inh: 38*; CSN5 deneddyl: 65*; MMP2 cntr CSN: -73*; Thrombin counter: 46*

Results for COc1ccc(C=NNC(=O)Cc2cc(=O)[nH][nH]2)c(OC)c1 ?
MBD2 inh: -2; LEDGF integ inh: -1; UHRF1 binding: -6; rCAG binder: 15

How did COc1ccccc1N1CCN(S(=O)(=O)c2ccc3c(c2)NC(=O)C(C)S3)CC1 (stereo unspecified) do in these assays?
ATG4B inh: -4; MBD2 inh: -2; LEDGF integ inh: 4; UHRF1 binding: 0; rCAG binder: 3; CSN inh: 7

How did CN(C)c1ccc(/C=C2\C(=N)N3N=C(CC(=O)N4CCCCC4)SC3=NC2=O)cc1 do in these assays?
ATG4B inh: -2; MBD2 inh: -5; LEDGF integ inh: 0; UHRF1 binding: -2; rCAG binder: 13; CSN inh: 90*; CSN5 deneddyl: 76*; MMP2 cntr CSN: -57*; Thrombin counter: 94*

Results for O=C(N/N=C/c1cc(Br)c(Br)o1)c1ccc2c(c1)OCCO2 ?
ATG4B inh: -1; MBD2 inh: 11; LEDGF integ inh: 1; UHRF1 binding: 8; rCAG binder: 27; CSN inh: 40*; CSN5 deneddyl: 66*; MMP2 cntr CSN: 13; Thrombin counter: 0

Results for CCOC(=O)c1sc2nc[nH]c(=O)c2c1C ?
ATG4B inh: -7; MBD2 inh: -3; LEDGF integ inh: 1; UHRF1 binding: -4; rCAG binder: 1; CSN inh: -1

Results for COc1cc(Cl)cc(/C=N\NC(=O)c2ccc3c(c2)OCO3)c1O ?
MBD2 inh: -1; LEDGF integ inh: -9; UHRF1 binding: -1; rCAG binder: 11; CSN inh: 99*; CSN5 deneddyl: -79; MMP2 cntr CSN: 23*; Thrombin counter: 4

How did O=C(NCc1ccc(Cl)cc1)Nc1ccc(F)cc1 do in these assays?
ATG4B inh: 8; MBD2 inh: -4; LEDGF integ inh: 2; UHRF1 binding: 3; rCAG binder: 0; CSN inh: -4

Results for CC(=O)c1sc(C(C)(C)C)cc1NC(=O)CCC(=O)O ?
ATG4B inh: -4; MBD2 inh: 4; LEDGF integ inh: 0; UHRF1 binding: 3; rCAG binder: -1; CSN inh: 1

How did O=C(N/N=C/c1cc(Br)cc(Cl)c1O)c1ccc2c(c1)OCO2 do in these assays?
ATG4B inh: 8; MBD2 inh: -1; LEDGF integ inh: 5; UHRF1 binding: -4; rCAG binder: 9; CSN inh: 100*; CSN5 deneddyl: -106; MMP2 cntr CSN: 29*; Thrombin counter: 20*
